Assay results published in ChEMBL document CHEMBL1126304 (J Med Chem, 1992).
Calls of active or inactive are those of the source. The calls are words filed in the database; no cut-off is given here.

Columns and labels:
[1] = system: Felis catus; test: In vivo activity against gastric secretion in conscious cat; assay type: functional, Stomach
[2] = species: Cavia porcellus; test: In vitro activity against gastric secretion in isolated guinea pig stomach; assay type: functional
[3] = target: Histamine H2 receptor (Cavia porcellus) (UniProt P47747); test: Intrinsic activity against histamine H2 receptor; assay type: functional
[4] = system: Felis catus; test: In vivo activity against gastric secretion in conscious cat; not active; assay type: functional, organism-based; conditions: Stomach
[5] = target: Histamine H2 receptor (Cavia porcellus) (UniProt P47747); test: Histamine H2 receptor agonistic activity in guinea pig right atrium; assay type: functional, tissue-based; conditions: Cardiac atrium
[6] = target: Histamine H2 receptor (Cavia porcellus, UniProt P47747); test: Compound is evaluated for histamine H2 receptor agonistic activity in guinea pig cerebral cortex using [3H]tiotidine as radioligand; assay type: functional, tissue-based
Method in brief: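 H2-receptor binding measured on guinea pig cerebral cortex preparations by displacement of [3H]tiotidine. Displacement curves were fitted by nonlinear regression.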

Chain of Histamine H2 receptor (P47747 whole entry): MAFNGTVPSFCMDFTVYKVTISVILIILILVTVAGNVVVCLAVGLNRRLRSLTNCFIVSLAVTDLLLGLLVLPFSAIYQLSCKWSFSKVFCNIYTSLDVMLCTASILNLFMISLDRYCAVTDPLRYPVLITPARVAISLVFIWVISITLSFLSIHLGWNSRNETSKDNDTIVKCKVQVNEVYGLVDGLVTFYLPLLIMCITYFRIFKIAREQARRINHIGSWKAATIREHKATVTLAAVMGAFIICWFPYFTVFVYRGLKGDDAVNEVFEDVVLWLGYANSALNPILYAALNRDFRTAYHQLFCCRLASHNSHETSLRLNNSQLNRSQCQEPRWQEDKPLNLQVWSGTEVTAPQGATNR
Chain of Histamine H2 receptor (Cavia porcellus) (P47747 whole entry): as above

Row | SMILES | Intrinsic activity [3] | pD2 [5] | Kd [6] | also measured
1 | CN(C)CCc1cnc(N)s1 | – | – | – | pD2 [1]: 6.3; pD2 [2]: 5.81
2 | NCCc1c[nH]cn1 | 1 | – | – | –
3 | CN(C)CCc1cnc(N(C)C)s1 | – | – | – | pD2 [4]: inactive
4 | CN(C)CCCSC(=N)N | 1.06 | 5.67 | 26.3 µM | –
5 | N=C(N)NCCCc1c[nH]cn1 | – | 4.7 | – | –
6 | N=C(NCCCc1c[nH]cn1)NCCC(c1ccc(F)cc1)c1ccccn1 (stereo not drawn) | – | 8 | – | –
7 | NCCc1csc(N)n1 | 0.94 | 4.6 | 110 µM | –
8 | CNCCc1cnc(N)s1 | – | – | – | pD2 [1]: 6.52; pD2 [2]: 6.02
9 | Cc1ncsc1CCN | 0.96 | 4.67 | 355 µM | –
10 | CNc1ncc(CCN(C)C)s1 | – | – | – | pD2 [4]: inactive
11 | N=C(NCCCc1c[nH]cn1)NCCC(c1ccccc1)c1ccccc1 | – | 7.7 | – | –
12 | Cc1nc(N)sc1CCN | 0.95 | – | 5.01 µM | –
13 | NCCc1cnc(N)s1 | 1 | 5.51 | 15.1 µM | pD2 [1]: 6.1
14 | Cc1nc(C)c(CCN)s1 | 0.97 | 3.78 | 174 µM | –
